Results from ChEMBL document CHEMBL4480390, “Cink4T, a quinazolinone-based dual inhibitor of Cdk4 and tubulin polymerization, identified via ligand-based virtual screening, for efficient anticancer therapy” (Eur J Med Chem, 2019).
Active and inactive are the calls of the source. No cut-off for these calls is given here.

Assays:
[1] = molecular target: Cyclin-dependent kinase 4/cyclin D1 (Homo sapiens) (UniProt P11802+P24385); test: Inhibition of recombinant human N-terminal GST-tagged CDK4 (S4 to E303 residues)/Cyclin D1 (Q4 to I295 residues) expressed in sf9 cells at 10 uM using RBCTF as substrate measured after 1 hr by ADP-glo luminescence assay relative to control
[2] = molecular target: CDK2/Cyclin A2 (Homo sapiens, UniProt P24941); test: Inhibition of human full length N-terminal GST-fused CDK2 (M1 to L298 residues)/human full length Cyclin-A2 (M1 to L432 residues) expressed in Sf9 cells using histone H1 as substrate measured after 1 hr by ADP-glo luminescence assay
[3] = molecular target: Cyclin-dependent kinase 4/cyclin D1 (Homo sapiens, UniProt P11802); test: Inhibition of recombinant human N-terminal GST-tagged CDK4 (S4 to E303 residues)/Cyclin D1 (Q4 to I295 residues) expressed in sf9 cells using RBCTF as substrate measured after 1 hr by ADP-glo luminescence assay
How it was run: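 ADP-Glo luminescence assay of Cdk4–cyclin D1 with RBCTF substrate, 200 ng enzyme, ATP 125 µM (2.5x working mix), Tris/MgCl2/BSA/DTT/MnCl2 buffer, 1 h at 21°C, then two 40-min reagent steps. IC50 from a four-parameter variable-slope sigmoidal fit of inhibition against concentration; mean ± SD from three independent experiments.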

[4] = test system: T47D; test: cells; details: Homo sapiens, 72 h
[5] = test system: A549; test: cells; details: Homo sapiens, A549, 72 h
[6] = molecular target: T1, Cytochrome P450 1B1 (Homo sapiens, UniProt Q16678); test: Inhibition of recombinant human CYP1B1 expressed in baker's yeast-derived microsomes using 7-ethoxyresorufin as substrate by fluorescence assay
T1 sequence (Q16678 whole entry): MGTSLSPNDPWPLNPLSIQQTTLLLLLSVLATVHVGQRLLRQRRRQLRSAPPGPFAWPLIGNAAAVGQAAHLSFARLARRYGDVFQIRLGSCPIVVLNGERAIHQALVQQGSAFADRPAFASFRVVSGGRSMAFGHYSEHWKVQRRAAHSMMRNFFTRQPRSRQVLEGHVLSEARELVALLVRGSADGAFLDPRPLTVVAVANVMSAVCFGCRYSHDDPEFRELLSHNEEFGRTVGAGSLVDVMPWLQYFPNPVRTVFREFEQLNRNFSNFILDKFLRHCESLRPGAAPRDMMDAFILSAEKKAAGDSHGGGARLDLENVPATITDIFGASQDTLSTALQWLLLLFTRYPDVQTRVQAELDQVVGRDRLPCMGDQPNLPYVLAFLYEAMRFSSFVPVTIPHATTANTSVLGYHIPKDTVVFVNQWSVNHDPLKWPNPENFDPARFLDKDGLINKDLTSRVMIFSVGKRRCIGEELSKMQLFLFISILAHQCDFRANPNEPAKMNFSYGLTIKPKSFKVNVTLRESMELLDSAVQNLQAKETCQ

[7] = molecular target: CDK6/cyclin D1 (Homo sapiens, UniProt Q00534); test: Inhibition of CDK6/cyclin D1 (unknown origin) using RBER-CHKtide as substrate measured after 1 hr by ADP-glo luminescence assay; type: protein-complex assay
How it was run: (§1)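 ADP-Glo kinase assay with 200 ng Cdk-cyclin enzyme, ATP (125 µM in 2.5x mix) and 25 µg substrate (RBCTF or RBER-CHKtide, per Cdk). Buffer: Tris, MgCl2, BSA, DTT, MnCl2 cofactor, DMSO. Reaction 1 h at 21°C; ADP-Glo 40 min, then detection reagent 40 min. Luminescence read. IC50 by 4-parameter fit; three independent experiments.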

[8] = molecular target: CDK9/cyclin T1 (Homo sapiens, UniProt P50750); test: Inhibition of N-terminal GST-HIS6 fusion protein tagged human full length CDK9 (M1 to F372 residues)/N-terminal HIS6-fused human Cyclin-T1 (M1 to K726 residues) expressed in Sf9 cells using RBCTF as substrate measured after 1 hr by ADP-glo luminescence assay
[9] = molecular target: Cyclin-dependent kinase 1/cyclin B1 (Homo sapiens, UniProt P06493); test: Inhibition of recombinant human N-terminal GST/His6-tagged CDK1 (M1 to M297 residues)/CyclinB1 (M1 to V433 residues) expressed in Sf9 insect cells using RBCTF as substrate measured after 1 hr by ADP-glo luminescence assay
[10] = test system: MDA-MB-468; test: cells; details: Homo sapiens, MDA-MB-468, 72 h
[11] = molecular target: CDK9/cyclin T1 (Homo sapiens) (UniProt O60563+P50750); test: Inhibition of N-terminal GST-HIS6 fusion protein tagged human full length CDK9 (M1 to F372 residues)/N-terminal HIS6-fused human Cyclin-T1 (M1 to K726 residues) expressed in Sf9 cells at 10 uM using RBCTF as substrate measured after 1 hr by ADP-glo luminescence assay relative to control; how it was run: as §1
[12] = molecular target: T2, Cytochrome P450 1A2 (Homo sapiens, UniProt P05177); test: Inhibition of recombinant human CYP1A2 expressed in baker's yeast-derived microsomes using 3-cyano-7-ethoxycoumarin as substrate by fluorescence assay; type: ADME
T2 sequence (P05177 whole entry): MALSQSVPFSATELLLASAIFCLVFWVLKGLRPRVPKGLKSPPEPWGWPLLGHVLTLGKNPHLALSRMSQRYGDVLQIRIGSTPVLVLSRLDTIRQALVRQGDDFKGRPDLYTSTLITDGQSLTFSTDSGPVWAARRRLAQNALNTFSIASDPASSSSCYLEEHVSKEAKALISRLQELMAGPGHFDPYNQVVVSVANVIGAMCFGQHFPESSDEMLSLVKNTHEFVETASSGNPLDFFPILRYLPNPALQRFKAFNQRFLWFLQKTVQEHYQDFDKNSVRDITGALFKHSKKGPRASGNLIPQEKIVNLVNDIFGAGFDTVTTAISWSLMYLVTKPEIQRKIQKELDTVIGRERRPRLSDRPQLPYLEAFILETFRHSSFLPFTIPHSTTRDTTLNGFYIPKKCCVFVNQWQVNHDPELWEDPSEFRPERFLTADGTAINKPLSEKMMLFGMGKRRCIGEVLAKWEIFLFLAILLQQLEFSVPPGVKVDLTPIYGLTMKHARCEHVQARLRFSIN

[13] = molecular target: Tubulin (Sus scrofa) (UniProt P02554+P02550); test: Inhibition of porcine tubulin polymerization at 5 uM incubated for 1 min by fluorescence based assay; type: protein assay
How it was run: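 Compounds added from 10x stocks in duplicate and warmed at 37°C ≤1 min. Ice-cold tubulin pre-mix then added. Fluorescent reporter read at ex 360/em 460 nm for 60 min. Paclitaxel served as enhancer control, CaCl2 as inhibitor control.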

[14] = molecular target: T3, Cytochrome P450 1A1 (Homo sapiens, UniProt P04798); test: Inhibition of recombinant human CYP1A1 expressed in baker's yeast-derived microsomes using 7-ethoxyresorufin as substrate by fluorescence assay; type: ADME
T3 sequence (P04798 whole entry): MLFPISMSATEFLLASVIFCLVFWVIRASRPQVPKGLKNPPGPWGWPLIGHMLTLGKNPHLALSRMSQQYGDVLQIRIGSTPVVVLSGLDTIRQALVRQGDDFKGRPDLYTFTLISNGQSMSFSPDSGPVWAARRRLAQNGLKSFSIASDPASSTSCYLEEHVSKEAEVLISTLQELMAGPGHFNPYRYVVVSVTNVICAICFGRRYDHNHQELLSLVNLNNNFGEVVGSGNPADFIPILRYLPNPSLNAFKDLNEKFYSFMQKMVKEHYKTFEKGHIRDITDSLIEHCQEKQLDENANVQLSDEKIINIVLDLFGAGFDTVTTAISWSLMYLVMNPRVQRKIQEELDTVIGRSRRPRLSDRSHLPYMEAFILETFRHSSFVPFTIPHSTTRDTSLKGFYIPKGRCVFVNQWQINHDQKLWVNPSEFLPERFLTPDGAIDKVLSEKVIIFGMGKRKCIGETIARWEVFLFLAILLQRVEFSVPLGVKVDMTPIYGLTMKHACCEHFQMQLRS

[15] = test system: Calu-1; test: cells; details: Homo sapiens, Calu-1, 72 h

| Structure (SMILES) | inhibition [1] | other results |
| --- | --- | --- |
| O=C(COc1ccc(-c2nc3ccccc3c(=O)[nH]2)cc1)Nc1cccc2ccccc12 | 5% |  |
| O=c1[nH]c(-c2cccc(O)c2)nc2ccccc12 | -6% |  |
| COc1cc(-c2nc3ccccc3c(=O)[nH]2)ccc1OCC(=O)Nc1ccc(F)cc1 | 7% |  |
| COc1ccc(-c2nc3ccccc3c(=O)[nH]2)cc1OCC(=O)Nc1ccccc1Cl | 41% |  |
| COc1ccc(NC(=O)COc2ccc(-c3nc4ccccc4c(=O)[nH]3)cc2OC)cc1 | 41% |  |
| O=C(COc1ccc(-c2nc3ccccc3c(=O)[nH]2)cc1)Nc1ccc2ccccc2c1 | 0% |  |
| CCOc1ccc(NC(=O)COc2ccc(-c3nc4ccccc4c(=O)[nH]3)cc2OC)cc1 | 0% |  |
| CCOc1ccc(NC(=O)COc2cc(-c3nc4ccccc4c(=O)[nH]3)ccc2OC)cc1 | 3% |  |
| O=C(COc1ccc(-c2nc3ccccc3c(=O)[nH]2)cc1)Nc1ccccc1 | 45% |  |
| COc1cc(-c2nc3ccccc3c(=O)[nH]2)ccc1OCc1ccc(F)cc1F | 36% |  |
| O=C(COc1ccc(-c2nc3ccccc3c(=O)[nH]2)cc1)NC1CCCCC1 | 20% |  |
| COc1cc(-c2nc3ccccc3c(=O)[nH]2)ccc1O | 39% |  |
| COc1cccc(NC(=O)COc2ccc(-c3nc4ccccc4c(=O)[nH]3)cc2OC)c1 | 16% |  |
| COc1ccc(-c2nc3ccccc3c(=O)[nH]2)cc1OCC(=O)Nc1ccccc1C | -5% |  |
| O=c1[nH]c(-c2ccc(Oc3ccc(F)cc3)cc2)nc2ccccc12 | 30% |  |
| COc1ccccc1NC(=O)COc1ccc(-c2nc3ccccc3c(=O)[nH]2)cc1OC | 89% | IC50 [2]: > 50 µM; IC50 [3]: 1.5 µM; EC50 [4]: 4 µM; EC50 [5]: 3 µM; IC50 [6]: > 5 µM; IC50 [7]: > 100 µM; IC50 [8]: > 100 µM; IC50 [9]: > 50 µM; EC50 [10]: > 50 µM; IC50 [12]: > 5 µM; inhibition [13]: Active; IC50 [14]: > 5 µM; EC50 [15]: 6 µM |
| COc1ccc(NC(=O)COc2cc(-c3nc4ccccc4c(=O)[nH]3)ccc2OC)cc1 | 14% |  |
| COc1ccc(-c2nc3ccccc3c(=O)[nH]2)cc1Oc1ccc(F)cc1 | 46% |  |
| C#CCOc1ccc(-c2nc3ccccc3c(=O)[nH]2)cc1OC | 38% |  |
| Cc1ccc(NC(=O)COc2ccc(-c3nc4ccccc4c(=O)[nH]3)cc2)cc1 | 5% |  |
| CS(=O)(=O)Oc1ccc(-c2nc3ccccc3c(=O)[nH]2)cc1 | 42% |  |
| O=c1[nH]c(-c2ccc([N+](=O)[O-])cc2)nc2ccccc12 | 0% |  |
| CC(=O)c1c(C)c2cnc(Nc3ccc(N4CCNCC4)cn3)nc2n(C2CCCC2)c1=O | 95% | inhibition [11]: -4% |
| COc1cc(-c2nc3ccccc3c(=O)[nH]2)ccc1Oc1ccc(Cl)cc1Cl | 55% |  |

The next lines start with results.

| inhibition [1] | Structure (SMILES) | other results |
| --- | --- | --- |
| 21% | COc1ccccc1NC(=O)COc1cc(-c2nc3ccccc3c(=O)[nH]2)ccc1OC |  |
| 30% | O=c1[nH]c(-c2ccc(O)cc2)nc2ccccc12 |  |
| 26% | O=C(COc1ccc(-c2nc3ccccc3c(=O)[nH]2)cc1)Nc1ccc([N+](=O)[O-])cc1 |  |
| 76% | COc1ccc(-c2nc3ccccc3c(=O)[nH]2)cc1OCC(=O)NC1CCCCC1 | IC50 [2]: > 100 µM; IC50 [3]: 3.8 µM; EC50 [4]: 8.2 µM; EC50 [5]: 7.5 µM; IC50 [6]: > 5 µM; IC50 [7]: > 100 µM; IC50 [8]: > 50 µM; IC50 [9]: > 50 µM; EC50 [10]: > 50 µM; inhibition [11]: 8%; IC50 [12]: > 5 µM; inhibition [13]: Active; IC50 [14]: > 5 µM; EC50 [15]: 9.8 µM |
| 78% | COc1cc(-c2nc3ccccc3c(=O)[nH]2)ccc1OS(C)(=O)=O | IC50 [2]: > 100 µM; EC50 [4]: 8 µM; EC50 [5]: 7 µM; EC50 [10]: > 50 µM; inhibition [11]: -5%; inhibition [13]: Active; EC50 [15]: 9 µM |
| 5% | COc1cccc(NC(=O)COc2cc(-c3nc4ccccc4c(=O)[nH]3)ccc2OC)c1 |  |
| 36% | Oc1nc(-c2cccnc2)nc2ccccc12 |  |
| 0% | O=C(COc1ccc(-c2nc3ccccc3c(=O)[nH]2)cc1O)Nc1ccc(Cl)cc1 |  |
| 30% | O=c1[nH]c(-c2ccc(OCc3ccc(F)cc3F)cc2)nc2ccccc12 |  |
| 48% | CCCCNC(=O)COc1ccc(-c2nc3ccccc3c(=O)[nH]2)cc1OC |  |
| 45% | COc1ccc(-c2nc3ccccc3c(=O)[nH]2)cc1OCc1ccc(F)cc1F |  |
| 31% | O=c1[nH]c(-c2ccc(Br)cc2)nc2ccccc12 |  |
| 20% | COc1ccc(-c2nc3ccccc3c(=O)[nH]2)cc1OCC(=O)Nc1ccccc1 |  |
| 0% | COc1ccc(-c2nc3ccccc3c(=O)[nH]2)cc1O |  |
| 1% | COc1ccc(-c2nc3ccccc3c(=O)[nH]2)cc1OCC(=O)Nc1ccc([N+](=O)[O-])cc1 |  |
